Data as given in ChEMBL document CHEMBL1124959, “Synthesis of peptidyl fluoromethyl ketones and peptidyl alpha-keto esters as inhibitors of porcine pancreatic elastase, human neutrophil elastase, and rat and human neutrophil cathepsin G” (J Med Chem, 1990).
Peptide text beside a SMILES is read from it. * marks the point of attachment. Dansyl = CN(C)c1cccc2c(S(=O)(=O)*)cccc12; MeOSuc = COC(=O)CCC(=O)*; Cbz = O=C(OCc1ccccc1)*; Boc = CC(C)(C)OC(=O)*; CF3 = FC(F)(F)*

Legend:
Pancreatic elastase [1] = target: T1, Pancreatic elastase (Sus scrofa, UniProt P08419+P00772); test: Binding affinity for porcine Elastase; assay type: protein assay
Procedure, shortened: (§1)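 Porcine pancreatic elastase was followed spectrophotometrically at 410 nm, 37 °C, with Suc-Ala-Pro-Ala-p-nitroanilide in pH 8.0 buffer (0.1 M NaCl, 0.01 M HEPES, 0.01 M Tris, 0.1% PEG 6000). Paired runs were done: enzyme added last, or enzyme preincubated with inhibitor before substrate. Only data up to 10% substrate consumption were used. K_i* came from steady-state rates fitted to competitive inhibition.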

Chymotrypsinogen B = Chymotrypsinogen B (Homo sapiens, UniProt P17538); test: Binding affinity against alpha-chymotrypsin
Sequence of Chymotrypsinogen B (P17538 34-164 limits assumed, other chains not shown): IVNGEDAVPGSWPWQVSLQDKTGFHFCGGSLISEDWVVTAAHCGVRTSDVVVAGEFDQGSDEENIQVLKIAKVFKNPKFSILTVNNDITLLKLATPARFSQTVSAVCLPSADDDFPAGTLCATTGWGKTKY
Sequence of Chymotrypsinogen B (P17538 167-263 limits assumed, other chains not shown): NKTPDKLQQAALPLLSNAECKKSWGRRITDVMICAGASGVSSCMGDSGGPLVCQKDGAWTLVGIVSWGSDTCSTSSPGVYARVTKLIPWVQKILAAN

Neutrophil elastase [2] = target: T2, Neutrophil elastase (Homo sapiens, UniProt P08246); test: Binding affinity against human Neutrophil Elastase
T2 sequence (P08246 whole entry): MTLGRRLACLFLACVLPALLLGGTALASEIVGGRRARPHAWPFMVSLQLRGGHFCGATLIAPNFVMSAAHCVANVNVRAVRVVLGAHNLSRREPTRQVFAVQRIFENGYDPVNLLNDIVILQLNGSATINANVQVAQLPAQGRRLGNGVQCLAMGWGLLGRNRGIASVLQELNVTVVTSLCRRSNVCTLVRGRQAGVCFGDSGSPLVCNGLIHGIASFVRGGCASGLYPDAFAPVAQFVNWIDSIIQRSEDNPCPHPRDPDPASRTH
Procedure, shortened: (§2)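 Human neutrophil elastase purified from purulent sputum. Activity was read at 410 nm (p-nitroaniline) at 37 °C with MeO-Suc-Ala-Ala-Pro-Val-p-nitroanilide in 0.1 M NaCl, 0.01 M HEPES, 0.01 M Tris, 0.1% PEG 6000, pH 8.0, 1.25% DMSO. Paired assays were run, one adding enzyme last and one preincubating enzyme with inhibitor. Data were limited to ≤10% substrate use. Steady-state K_i* came from the competitive inhibition equation.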

Pancreatic elastase [3] = target: T1, Pancreatic elastase; test: Binding affinity against porcine pancreatic Elastase; assay type: protein assay; procedure, shortened: as §1
Cathepsin G = target: T3, Cathepsin G (Homo sapiens, UniProt P08311); test: Binding affinity against human Cathepsin G
T3 sequence (P08311 whole entry): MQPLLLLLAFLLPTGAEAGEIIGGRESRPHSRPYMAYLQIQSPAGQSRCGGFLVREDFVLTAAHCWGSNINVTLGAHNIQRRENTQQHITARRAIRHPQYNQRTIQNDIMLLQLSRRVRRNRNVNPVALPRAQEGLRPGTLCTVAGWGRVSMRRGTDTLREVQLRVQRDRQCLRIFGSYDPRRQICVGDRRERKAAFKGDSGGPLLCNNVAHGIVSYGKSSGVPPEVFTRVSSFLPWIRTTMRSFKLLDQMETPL
Procedure, shortened: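 Cathepsin G came from neutrophil granule extracts of sputum or, for rat, peritoneal lavage, extracted in 1 M NaCl/0.1% Brij 35 acetate buffer, pH 5.5. K_i = [I]/(v0/v1 − 1), using equilibrium velocity when binding was slow.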

Neutrophil elastase [4] = target: T2, Neutrophil elastase; test: Binding affinity against human leukocyte Elastase
Neutrophil elastase [5] = target: T2, Neutrophil elastase; test: Binding affinity against human Elastase for less active diasteriomer; procedure, shortened: as §2
Neutrophil elastase [6] = target: T2, Neutrophil elastase; test: Binding affinity against human Elastase for more active diasteriomer

Row | SMILES | Ki (Pancreatic elastase [1]) [µM] | other results
1 | COC(=O)CCC(=O)NCCCC[C@H](NS(=O)(=O)C12CC3CC(CC(C3)C1)C2)C(=O)N1CCC[C@H]1C(=O)N[C@H](C(=O)C(F)(F)F)C(C)C | 0.015 | 
2 | COC(=O)CCC(=O)N[C@@H](C)C(=O)N[C@@H](C)C(=O)N1CCC[C@H]1C(=O)N[C@@H](Cc1ccccc1)C(=O)C(=O)OC |  | Ki (Chymotrypsinogen B): 79 nM
3 | CC(=O)N1CCC[C@H]1C(=O)N[C@@H](C)C(=O)N1CCC[C@H]1C(=O)N[C@@H](C)C(=O)C(=O)O |  | Ki (Neutrophil elastase [2]): 66 µM; Ki (Pancreatic elastase [3]): 0.69 µM
4 | CC(C)[C@H](NC(=O)[C@@H]1CCCN1C(=O)[C@H](Cc1ccccc1)NC(=O)OC(C)(C)C)C(=O)C(F)(F)F (Boc-Phe-Pro-Val-CF3) | 1.8 | 
5 | COC(=O)CCC(=O)N[C@H](C(=O)N1CCC[C@H]1C(=O)N[C@@H](Cc1ccccc1)C(=O)C(F)(F)F)C(C)C (MeOSuc-Val-Pro-Phe-CF3) |  | Ki (Cathepsin G): 3 µM
6 | COC(=O)CCC(=O)N[C@@H](C)C(=O)N[C@@H](C)C(=O)N1CCC[C@H]1C(=O)N[C@@H](Cc1ccccc1)C(=O)C(F)(F)F (MeOSuc-AAPF-CF3) |  | Ki (Chymotrypsinogen B): 17 nM
7 | COC(=O)CCC(=O)N[C@@H](C)C(=O)N[C@@H](C)C(=O)N1CCC[C@H]1C(=O)N[C@H](C(=O)C(=O)OC)C(C)C | 0.68 | 
8 | CC(C)[C@H](NC(=O)[C@H](CCCCNC(=O)OCc1ccccc1)NC(=O)OCc1ccccc1)C(=O)N1CCC[C@H]1C(=O)N[C@H](C(=O)C(F)(F)F)C(C)C (Cbz-K(Cbz)VPV-CF3) |  | Ki (Neutrophil elastase [4]): < 0.1 nM
9 | CC(C)[C@H](NC(=O)[C@@H]1CCCN1C(=O)[C@H](C)NC(=O)[C@H](C)NS(=O)(=O)c1cccc2c(N(C)C)cccc12)C(=O)C(F)(F)F (Dansyl-AAPV-CF3) | 0.088 | Ki (Neutrophil elastase [5]): 110 nM; Ki (Neutrophil elastase [6]): 6.3 nM; Ki (Cathepsin G): > 600 µM
10 | COC(=O)CCC(=O)N[C@H](C(=O)N1CCC[C@H]1C(=O)N[C@@H](Cc1ccccc1)C(=O)C(=O)OC)C(C)C |  | Ki (Cathepsin G): 1.1 µM
11 | CC(=O)N1CCC[C@H]1C(=O)N[C@@H](C)C(=O)N1CCC[C@H]1C(=O)N[C@@H](C)C=O (Ac-PAPA-aldehyde) |  | Ki (Pancreatic elastase [3]): 0.8 µM
12 | CCOC(=O)C(F)(F)C(=O)[C@@H](NC(=O)[C@@H]1CCCN1C(=O)[C@H](C)NC(=O)[C@H](C)NC(=O)CCC(=O)OC)C(C)C | 9.9 | 

Continued, in another order:

Row | Ki (Pancreatic elastase [1]) [µM] | SMILES | other results
13 | 0.033 | COC(=O)CCC(=O)N[C@@H](C)C(=O)N[C@@H](C)C(=O)N1CCC[C@H]1C(=O)N[C@H](C(=O)C(F)(F)F)C(C)C (MeOSuc-AAPV-CF3) | 
14 | 0.029 | COC(=O)C(=O)[C@H](C)NC(=O)[C@@H]1CCCN1C(=O)[C@H](C)NC(=O)[C@@H]1CCCN1C(C)=O | 
15 | 28 | COC(=O)CCC(=O)N[C@H](Cc1ccccc1)C(=O)N1CCC[C@H]1C(=O)N[C@H](C(=O)C(F)(F)F)C(C)C | 
16 | 0.14 | CCOC(=O)C(=O)[C@H](C)NC(=O)[C@H](C)NC(=O)[C@H](C)NC(=O)[C@H](C)NC(=O)OCc1ccccc1 | 
17 | 0.24 | CC(=O)N1CCC[C@H]1C(=O)N[C@@H](C)C(=O)N1CCC[C@H]1C(=O)N[C@@H](C)C(=O)C(F)(F)F (Ac-PAPA-CF3) | 
18 | 0.032 | CC(C)[C@H](NC(=O)[C@@H]1CCCN1C(=O)[C@H](C)NC(=O)[C@H](C)NC(=O)OC(C)(C)C)C(=O)C(F)(F)F (Boc-AAPV-CF3) | 
19 | 0.15 | CC(=O)N[C@@H](C)C(=O)N[C@@H](C)C(=O)N1CCC[C@H]1C(=O)N[C@@H](C)C(=O)C(F)(F)F (Ac-AAPA-CF3) | Ki (Cathepsin G): > 800 µM
